Values after ≈ are worked out from the molar mass of the structure shown. Active and inactive are the calls of the source. The calls are words filed in the database; no cut-off is given here.
Legend:
DNA gyrase = DNA gyrase (Staphylococcus aureus, UniProt P0A0K8+P20831); assay: Inhibition of Staphylococcus aureus DNA gyrase assessed as reduction in enzyme-catalyzed supercoiling of relaxed circular pBR322 DNA by agarose gel electrophoresis; assay type: protein-complex assay
Method in brief: (§1)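 Recombinant S. aureus gyrase kit, 0.5 U enzyme, relaxed pBR322 (250 ng/μL) in 40 mM HEPES·KOH pH 7.6, 10 mM Mg acetate, 10 mM DTT, 2 mM ATP, 500 mM K glutamate, 0.5 mg/mL albumin; 37 °C, 30 min.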

[1] = Inhibition of Staphylococcus aureus topoisomerase 4 assessed as reduction in decatenation of kDNA at 100 to 500 uM by gel electrophoresis method
Method in brief: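 Compounds were in DMSO, with water or DMSO as vehicle controls. Reactions were stopped with STEB plus chloroform:isoamyl alcohol and run on 1% agarose TAE gels stained with ethidium bromide. IC50 was taken from densitometry against reactions with and without enzyme.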

[2] = target: DNA gyrase (Staphylococcus aureus) (UniProt P0A0K8+P20831); assay: Inhibition of Staphylococcus aureus DNA gyrase assessed as reduction in enzyme-catalyzed supercoiling of relaxed circular pBR322 DNA at 100 uM by agarose gel electrophoresis; assay type: protein-complex assay; method in brief: as §1
Staphylococcus aureus [3] = assay: Antimicrobial activity against ciprofloxacin-resistant Staphylococcus aureus CRC61 incubated for 16 hrs by CLSI based method; assay type: functional; conditions: CRC61, 16 h
Staphylococcus aureus [4] = assay: Antimicrobial activity against methicillin-resistant Staphylococcus aureus USA300 NRS384 incubated for 16 hrs by CLSI based method; assay type: functional; conditions: USA300 NRS384, 16 h
Staphylococcus aureus [5] = assay: Antimicrobial activity against methicillin-resistant Staphylococcus aureus USA300-0114 incubated for 16 hrs by CLSI based method; assay type: functional; conditions: USA300-0114, 16 h
Staphylococcus aureus [6] = assay: Antimicrobial activity against vancomycin intermediate-resistant Staphylococcus aureus Mu50 incubated for 16 hrs by CLSI based method; assay type: functional; conditions: Mu50, 16 h
Staphylococcus aureus [7] = assay: Antimicrobial activity against vancomycin-resistant Staphylococcus aureus VRSA1 incubated for 16 hrs by CLSI based method; assay type: functional; conditions: VRSA1, 16 h
Enterococcus faecium = assay: Antimicrobial activity against Enterococcus faecium 824-05 incubated for 16 hrs by CLSI based method; assay type: functional; conditions: 824-05, 16 h
Acinetobacter baumannii = assay: Antimicrobial activity against Acinetobacter baumannii 983709 incubated for 16 hrs by CLSI based method; assay type: functional; conditions: Acinetobacter baumannii, 983709, 16 h
Klebsiella pneumoniae = assay: Antimicrobial activity against Klebsiella pneumoniae CKP4 incubated for 16 hrs by CLSI based method; assay type: functional; conditions: CKP4, 16 h
Escherichia coli [8] = assay: Antimicrobial activity against Escherichia coli 8314 incubated for 16 hrs by CLSI based method; assay type: functional; conditions: Escherichia coli, 8314, 16 h
Escherichia coli [9] = assay: Antimicrobial activity against tolC and imp(-) containing Escherichia coli incubated for 16 hrs by CLSI based method; assay type: functional
[10] = target: Voltage-gated inwardly rectifying potassium channel KCNH2 (Homo sapiens, UniProt Q12809)
[11] = target: T1, Ribonuclease J 2 (Staphylococcus aureus (strain COL)) (UniProt Q5HGF6); assay: Inhibition of Staphylococcus aureus RNAse J2
T1 sequence (whole entry): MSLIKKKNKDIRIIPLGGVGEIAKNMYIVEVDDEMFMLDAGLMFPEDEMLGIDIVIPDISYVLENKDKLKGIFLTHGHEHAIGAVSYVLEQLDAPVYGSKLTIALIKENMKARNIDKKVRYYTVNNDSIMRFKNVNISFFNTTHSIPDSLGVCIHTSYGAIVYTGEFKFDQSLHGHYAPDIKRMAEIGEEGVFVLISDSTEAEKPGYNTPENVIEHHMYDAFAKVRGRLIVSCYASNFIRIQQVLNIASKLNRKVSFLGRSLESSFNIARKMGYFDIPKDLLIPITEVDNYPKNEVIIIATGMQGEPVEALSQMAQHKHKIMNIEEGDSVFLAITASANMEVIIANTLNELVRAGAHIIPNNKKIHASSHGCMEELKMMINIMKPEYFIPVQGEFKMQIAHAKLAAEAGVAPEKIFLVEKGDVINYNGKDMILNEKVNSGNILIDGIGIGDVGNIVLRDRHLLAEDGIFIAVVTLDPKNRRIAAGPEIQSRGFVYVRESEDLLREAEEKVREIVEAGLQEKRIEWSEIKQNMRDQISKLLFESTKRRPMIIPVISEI

[12] = target: T2, Ribonuclease P protein component (Staphylococcus aureus (strain COL)) (UniProt Q5HCI2); assay: Inhibition of Staphylococcus aureus RnpA
T2 sequence (whole entry): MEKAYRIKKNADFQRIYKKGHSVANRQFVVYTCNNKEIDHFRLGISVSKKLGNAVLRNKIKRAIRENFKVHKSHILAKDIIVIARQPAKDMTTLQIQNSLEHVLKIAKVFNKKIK

Staphylococcus aureus [13] = assay: Antimicrobial activity against Staphylococcus aureus UAMS1 incubated for 16 hrs by CLSI based method; assay type: functional; conditions: UAMS1, 16 h
[14] = tested on: Mycobacterium tuberculosis; assay: Antimicrobial activity against Mycobacterium tuberculosis mc2 6020 incubated for 16 hrs by alamar blue assay; assay type: functional; conditions: mc2 6020, 16 h
Staphylococcus aureus [15] = assay: Antimicrobial activity against Staphylococcus aureus U1 incubated for 16 hrs by CLSI based method; assay type: functional; conditions: U1, 16 h

Chain of DNA gyrase (P0A0K8 whole entry): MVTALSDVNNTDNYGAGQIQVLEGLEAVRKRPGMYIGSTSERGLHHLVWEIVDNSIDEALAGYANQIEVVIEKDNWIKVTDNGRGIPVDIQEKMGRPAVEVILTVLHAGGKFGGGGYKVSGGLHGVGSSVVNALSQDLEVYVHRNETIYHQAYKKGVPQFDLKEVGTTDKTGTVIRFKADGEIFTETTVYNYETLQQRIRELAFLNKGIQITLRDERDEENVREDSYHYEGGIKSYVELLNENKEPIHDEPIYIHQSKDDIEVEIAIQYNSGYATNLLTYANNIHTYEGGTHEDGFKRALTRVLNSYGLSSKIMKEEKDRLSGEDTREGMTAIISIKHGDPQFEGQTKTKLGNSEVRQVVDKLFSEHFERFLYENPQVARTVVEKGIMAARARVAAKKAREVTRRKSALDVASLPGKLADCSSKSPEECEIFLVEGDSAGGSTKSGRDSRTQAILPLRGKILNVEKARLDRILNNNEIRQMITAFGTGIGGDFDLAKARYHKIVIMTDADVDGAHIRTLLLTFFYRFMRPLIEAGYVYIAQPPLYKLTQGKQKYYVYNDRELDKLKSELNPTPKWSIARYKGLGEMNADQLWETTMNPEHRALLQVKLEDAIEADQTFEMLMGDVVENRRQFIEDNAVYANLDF
Chain of DNA gyrase (P20831 whole entry): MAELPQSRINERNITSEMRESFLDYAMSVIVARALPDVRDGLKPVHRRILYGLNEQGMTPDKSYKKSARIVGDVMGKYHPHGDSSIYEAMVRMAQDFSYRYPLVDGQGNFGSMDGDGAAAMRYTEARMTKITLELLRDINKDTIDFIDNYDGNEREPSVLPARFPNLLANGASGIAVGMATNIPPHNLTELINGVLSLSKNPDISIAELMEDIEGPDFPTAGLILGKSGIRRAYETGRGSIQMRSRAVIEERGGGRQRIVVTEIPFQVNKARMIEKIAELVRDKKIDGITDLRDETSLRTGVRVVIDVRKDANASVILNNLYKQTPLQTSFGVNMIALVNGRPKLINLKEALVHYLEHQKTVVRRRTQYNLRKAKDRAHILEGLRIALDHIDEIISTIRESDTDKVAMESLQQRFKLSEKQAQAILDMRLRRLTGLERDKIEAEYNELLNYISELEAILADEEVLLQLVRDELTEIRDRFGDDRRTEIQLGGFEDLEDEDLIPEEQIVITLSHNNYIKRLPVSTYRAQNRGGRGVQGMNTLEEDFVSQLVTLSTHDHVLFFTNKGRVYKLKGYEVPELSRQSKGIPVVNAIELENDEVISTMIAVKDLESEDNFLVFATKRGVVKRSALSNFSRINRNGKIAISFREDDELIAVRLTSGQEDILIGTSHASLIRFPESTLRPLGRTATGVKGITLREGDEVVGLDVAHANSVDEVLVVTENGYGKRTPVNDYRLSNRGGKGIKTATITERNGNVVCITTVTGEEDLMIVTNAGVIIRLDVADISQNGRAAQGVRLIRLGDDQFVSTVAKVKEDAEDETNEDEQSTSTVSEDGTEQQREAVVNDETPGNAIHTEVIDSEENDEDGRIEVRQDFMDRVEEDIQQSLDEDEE
Chain of DNA gyrase (Staphylococcus aureus) (P0A0K8 2-644 limits assumed): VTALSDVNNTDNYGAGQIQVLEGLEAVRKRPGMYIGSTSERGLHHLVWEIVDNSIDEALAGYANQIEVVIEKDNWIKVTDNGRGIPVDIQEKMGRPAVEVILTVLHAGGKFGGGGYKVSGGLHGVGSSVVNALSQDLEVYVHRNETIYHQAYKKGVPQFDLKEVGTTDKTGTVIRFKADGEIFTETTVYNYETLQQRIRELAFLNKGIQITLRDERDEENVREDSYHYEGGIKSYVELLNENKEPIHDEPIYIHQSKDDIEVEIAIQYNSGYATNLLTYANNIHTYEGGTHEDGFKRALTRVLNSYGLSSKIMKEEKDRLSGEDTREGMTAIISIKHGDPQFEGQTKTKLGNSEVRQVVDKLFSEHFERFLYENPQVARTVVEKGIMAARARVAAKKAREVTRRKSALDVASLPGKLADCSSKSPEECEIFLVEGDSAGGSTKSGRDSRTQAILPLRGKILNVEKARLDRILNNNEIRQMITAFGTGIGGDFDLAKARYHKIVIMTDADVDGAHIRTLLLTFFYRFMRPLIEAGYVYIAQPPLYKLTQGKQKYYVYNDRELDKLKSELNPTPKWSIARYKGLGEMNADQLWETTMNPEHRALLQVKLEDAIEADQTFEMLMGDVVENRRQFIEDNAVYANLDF
Chain of DNA gyrase (Staphylococcus aureus) (P20831 whole entry partner): as the sequence (P20831 whole entry) above
Chain of Voltage-gated inwardly rectifying potassium channel KCNH2 (Q12809 whole entry): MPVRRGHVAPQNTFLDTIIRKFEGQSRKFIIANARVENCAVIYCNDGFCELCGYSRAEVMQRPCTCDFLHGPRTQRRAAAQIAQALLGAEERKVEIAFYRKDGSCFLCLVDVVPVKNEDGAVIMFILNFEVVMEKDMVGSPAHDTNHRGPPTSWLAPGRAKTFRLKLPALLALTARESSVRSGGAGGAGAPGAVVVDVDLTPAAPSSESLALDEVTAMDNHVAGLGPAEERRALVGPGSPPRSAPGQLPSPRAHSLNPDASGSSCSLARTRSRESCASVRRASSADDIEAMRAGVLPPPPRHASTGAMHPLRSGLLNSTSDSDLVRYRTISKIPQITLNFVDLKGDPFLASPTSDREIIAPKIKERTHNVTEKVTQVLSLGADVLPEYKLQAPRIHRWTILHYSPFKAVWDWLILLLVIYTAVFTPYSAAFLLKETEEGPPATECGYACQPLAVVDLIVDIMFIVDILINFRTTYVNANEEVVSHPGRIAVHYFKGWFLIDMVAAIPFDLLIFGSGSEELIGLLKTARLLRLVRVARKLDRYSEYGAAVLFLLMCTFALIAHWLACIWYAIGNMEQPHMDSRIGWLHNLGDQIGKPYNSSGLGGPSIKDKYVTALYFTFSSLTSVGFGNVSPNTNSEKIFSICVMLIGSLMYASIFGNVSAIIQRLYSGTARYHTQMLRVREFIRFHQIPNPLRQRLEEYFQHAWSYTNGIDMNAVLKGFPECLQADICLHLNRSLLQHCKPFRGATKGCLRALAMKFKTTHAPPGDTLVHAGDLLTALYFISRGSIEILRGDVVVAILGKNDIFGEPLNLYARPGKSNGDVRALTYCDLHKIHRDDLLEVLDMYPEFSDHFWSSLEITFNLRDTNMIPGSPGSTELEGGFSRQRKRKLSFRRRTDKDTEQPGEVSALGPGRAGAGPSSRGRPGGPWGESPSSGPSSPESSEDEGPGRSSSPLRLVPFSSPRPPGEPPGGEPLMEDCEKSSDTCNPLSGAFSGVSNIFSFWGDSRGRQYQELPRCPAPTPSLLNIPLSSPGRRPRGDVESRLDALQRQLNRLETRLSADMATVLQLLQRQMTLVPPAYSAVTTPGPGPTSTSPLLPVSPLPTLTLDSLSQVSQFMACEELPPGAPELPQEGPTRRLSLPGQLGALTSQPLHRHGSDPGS

Row | SMILES | IC50 (DNA gyrase) [µM] | IC50 [1] [µM] | MIC (Staphylococcus aureus [13]) [µg/mL] | other results
1 | OC(c1ccccc1)(c1ccccc1)C1CCN(Cc2ccc(-c3ccccc3)cc2)CC1 | 125 | 160 |  | inhibition [2]: Active; MIC (Staphylococcus aureus [3]): 4 µg/mL (≈ 9.23 µM); MIC (Staphylococcus aureus [4]): 4 µg/mL (≈ 9.23 µM); MIC (Staphylococcus aureus [5]): 8 µg/mL (≈ 18.5 µM); MIC (Staphylococcus aureus [6]): 8 µg/mL (≈ 18.5 µM); MIC (Staphylococcus aureus [7]): 8 µg/mL (≈ 18.5 µM); MIC (Enterococcus faecium): 8 µg/mL (≈ 18.5 µM); MIC (Acinetobacter baumannii): > 256 µg/mL; MIC (Klebsiella pneumoniae): > 256 µg/mL; MIC (Escherichia coli [8]): > 256 µg/mL; MIC (Escherichia coli [9]): 2 µg/mL (≈ 4.61 µM); IC50 [10]: 0.21 µM
2 | O=C(O)c1cn(C2CC2)c2cc(N3CCNCC3)c(F)cc2c1=O |  |  |  | inhibition [2]: Active
3 | CC(C)(C)c1ccc(C(O)CCCN2CCC(C(O)(c3ccccc3)c3ccccc3)CC2)cc1 (centres undefined) [TERFENADINE] |  | 206 |  | inhibition [11]: inactive; inhibition [12]: inactive
4 | OC(c1ccccc1)(c1ccccc1)C1CCN(CCCOc2ccc(-c3ccccc3)cc2)CC1 | 50 | 160 | 1 (≈ 2.09 µM) | inhibition [2]: Active; MIC (Staphylococcus aureus [4]): 2 µg/mL (≈ 4.19 µM); MIC (Staphylococcus aureus [7]): 2 µg/mL (≈ 4.19 µM); MIC [14]: 1 µg/mL (≈ 2.09 µM); MIC (Acinetobacter baumannii): > 128 µg/mL; MIC (Klebsiella pneumoniae): > 128 µg/mL; MIC (Escherichia coli [8]): > 128 µg/mL; MIC (Escherichia coli [9]): 4 µg/mL (≈ 8.37 µM); MIC (Staphylococcus aureus [15]): 1 µg/mL (≈ 2.09 µM); IC50 [10]: 0.14 µM
5 | OC(c1ccccc1)(c1ccccc1)C1CCN(CCc2ccc(-c3ccccc3)cc2)CC1 | 80 | 133 | 8 (≈ 17.9 µM) | 
6 | CC(C)(C)c1ccc(CCCCN2CCC(C(O)(c3ccccc3)c3ccccc3)CC2)cc1 | 93 | 320 | 8 (≈ 17.6 µM) | 
7 | OC(CCCN1CCC(C(O)(c2ccccc2)c2ccccc2)CC1)c1ccc(Cl)cc1 (centres undefined) | 133 | > 333 | 64 (≈ 142 µM) | 
8 | OC(c1ccccc1)(c1ccccc1)C1CCN(CCc2ccc(Br)cc2)CC1 | 247 | 260 | 16 (≈ 35.5 µM) | 
9 | CC(C)(C)c1ccc(CCN2CCC(C(O)(c3ccccc3)c3ccccc3)CC2)cc1 | 93 | 147 | 8 (≈ 18.7 µM) | 
10 | O=[N+]([O-])c1ccc(CCN2CCC(C(O)(c3ccccc3)c3ccccc3)CC2)cc1 | 263 | > 333 | 64 (≈ 154 µM) | 
11 | CC(C)(C)c1ccc(C(O)CCCCN2CCC(C(O)(c3ccccc3)c3ccccc3)CC2)cc1 (centres undefined) | 100 | 133 | 16 (≈ 32.9 µM) | 
12 | CC(C)(C)c1ccc(CCCN2CCC(C(O)(c3ccccc3)c3ccccc3)CC2)cc1 | 93 | 100 | 8 (≈ 18.1 µM) | 
13 | OC(CCCN1CCC(C(O)(c2ccccc2)c2ccccc2)CC1)c1ccc(Br)cc1 (centres undefined) | > 500 | > 333 | 32 (≈ 64.7 µM) | 
14 | OC(CCCN1CCC(C(O)(c2ccccc2)c2ccccc2)CC1)c1ccc(-c2ccccc2)cc1 (centres undefined) | 13 | 100 | 8 (≈ 16.3 µM) | 
15 | OC(c1ccccc1)(c1ccccc1)C1CCN(CCc2ccc(-c3ccncc3)cc2)CC1 | 93 | 227 | 32 (≈ 71.3 µM) | 
16 | O=C(O)c1ccc(C(O)CCCN2CCC(C(O)(c3ccccc3)c3ccccc3)CC2)cc1 (centres undefined) | > 500 | > 333 | > 256 | 
17 | OC(c1ccccc1)(c1ccccc1)C1CCN(CCc2ccc(-c3cccnc3)cc2)CC1 | 250 | 280 | 32 (≈ 71.3 µM) | 
18 | CC(C)(C)c1ccc(C(=O)CCN2CCC(C(O)(c3ccccc3)c3ccccc3)CC2)cc1 | 90 | 133 | 32 (≈ 70.2 µM) | 
19 | CC(C)(C)c1cccc(CCN2CCC(C(O)(c3ccccc3)c3ccccc3)CC2)c1 | 93 | > 333 | 16 (≈ 37.4 µM) | 
20 | OC(c1ccccc1)(c1ccccc1)C1CCN(CCc2ccc(Cl)cc2)CC1 | 260 | 267 | 32 (≈ 78.8 µM) | 
